Measurements reported in ChEMBL document CHEMBL4028900, “Design of Novel 3-Pyrimidinylazaindole CDK2/9 Inhibitors with Potent In Vitro and In Vivo Antitumor Efficacy in a Triple-Negative Breast Cancer Model” (J Med Chem, 2017).

Legend:
[1] = molecular target: Serine/threonine-protein kinase 26 (Homo sapiens) (UniProt Q9P289); assay: Inhibition of MST4 (unknown origin) at 100 nM relative to control
[2] = molecular target: Aurora kinase A (Homo sapiens) (UniProt O14965); assay: Inhibition of aurora A (unknown origin) at 100 nM relative to control
[3] = molecular target: Glycogen synthase kinase-3 beta (Homo sapiens) (UniProt P49841); assay: Inhibition of GSK3b (unknown origin) at 100 nM relative to control
[4] = molecular target: Insulin receptor-related protein (Homo sapiens) (UniProt P14616); assay: Inhibition of IRR (unknown origin) at 100 nM relative to control
[5] = Plasma concentration in BALB/c mouse at 2.5 mg/kg, iv at 0.25 hrs by LC/MS-MS analysis; format: ADME, organism-based
[6] = test system: BT-549; assay: Antiproliferative activity against human BT549 cells
[7] = molecular target: Tyrosine-protein kinase JAK3 (Homo sapiens) (UniProt P52333); assay: Inhibition of JAK3 (unknown origin) at 500 nM relative to control
[8] = molecular target: Tyrosine-protein kinase Lck (Homo sapiens) (UniProt P06239); assay: Inhibition of LCK (unknown origin) at 500 nM relative to control
[9] = molecular target: Serine/threonine-protein kinase 26 (Homo sapiens) (UniProt Q9P289); assay: Inhibition of MST4 (unknown origin) at 500 nM relative to control
[10] = molecular target: Serine/threonine-protein kinase Chk1 (Homo sapiens) (UniProt O14757); assay: Inhibition of CHK1 (unknown origin) at 100 nM relative to control
[11] = molecular target: Aurora kinase A (Homo sapiens) (UniProt O14965); assay: Inhibition of aurora A (unknown origin) at 500 nM relative to control
[12] = test system: MCF7; assay: Antiproliferative activity against human MCF7 cells
[13] = molecular target: Dual specificity tyrosine-phosphorylation-regulated kinase 1A (Homo sapiens) (UniProt Q13627); settings: at 500 nM
[14] = molecular target: Tyrosine-protein kinase CSK (Homo sapiens) (UniProt P41240); assay: Inhibition of CSK (unknown origin) at 500 nM relative to control
[15] = Selectivity ratio of IC50 for HEK cells to IC50 for human MCF7 cells
[16] = molecular target: Protein-tyrosine kinase 6 (Homo sapiens) (UniProt Q13882); assay: Inhibition of BRK (unknown origin) at 100 nM relative to control
[17] = molecular target: Tyrosine-protein kinase JAK3 (Homo sapiens) (UniProt P52333); assay: Inhibition of JAK3 (unknown origin) at 100 nM relative to control
[18] = molecular target: Serine/threonine-protein kinase Nek6 (Homo sapiens) (UniProt Q9HC98); assay: Inhibition of NEK6 (unknown origin) at 100 nM relative to control
[19] = molecular target: Glycogen synthase kinase-3 beta (Homo sapiens) (UniProt P49841); assay: Inhibition of GSK3b (unknown origin) at 500 nM relative to control
[20] = molecular target: Phosphatidylinositol 4,5-bisphosphate 3-kinase catalytic subunit alpha isoform (Homo sapiens) (UniProt P42336); assay: Inhibition of PI3Kalpha (unknown origin) at 500 nM relative to control
[21] = molecular target: Tyrosine-protein kinase CSK (Homo sapiens) (UniProt P41240); assay: Inhibition of CSK (unknown origin) at 100 nM relative to control
[22] = molecular target: Vascular endothelial growth factor receptor 1 (Homo sapiens) (UniProt P17948); assay: Inhibition of VEGFR1 (unknown origin) at 500 nM relative to control
[23] = molecular target: Ribosomal protein S6 kinase beta-1 (Homo sapiens) (UniProt P23443); assay: Inhibition of S6K1 (unknown origin) at 100 nM relative to control
[24] = Plasma concentration in BALB/c mouse at 2.5 mg/kg, iv at 1 hr by LC/MS-MS analysis; format: ADME, organism-based
[25] = Plasma concentration in BALB/c mouse at 2.5 mg/kg, iv at 0.5 hrs by LC/MS-MS analysis; format: ADME, organism-based
[26] = test system: MDA-MB-231; assay: Antiproliferative activity against human MDA-MB-231 cells
[27] = test system: HCT-116; assay: Antiproliferative activity against human HCT116 cells after 72 hrs by SRB assay; settings: HCT-116, 72 h
[28] = molecular target: Serine/threonine-protein kinase Sgk1 (Homo sapiens) (UniProt O00141); assay: Inhibition of SGK (unknown origin) at 100 nM relative to control
[29] = molecular target: Ribosomal protein S6 kinase beta-1 (Homo sapiens) (UniProt P23443); assay: Inhibition of S6K1 (unknown origin) at 500 nM relative to control
[30] = test system: 4T1; assay: Antiproliferative activity against mouse 4T1 cells after 24 hrs by MTT assay; settings: 4T1, 24 h
[31] = molecular target: Inhibitor of nuclear factor kappa-B kinase subunit beta (Homo sapiens) (UniProt O14920); assay: Inhibition of IKKbeta (unknown origin) at 100 nM relative to control
[32] = molecular target: Tyrosine-protein kinase Lck (Homo sapiens) (UniProt P06239); assay: Inhibition of LCK (unknown origin) at 100 nM relative to control
[33] = molecular target: Phosphatidylinositol 4,5-bisphosphate 3-kinase catalytic subunit alpha isoform (Homo sapiens) (UniProt P42336); assay: Inhibition of PI3Kalpha (unknown origin) at 100 nM relative to control
[34] = molecular target: Inhibitor of nuclear factor kappa-B kinase subunit beta (Homo sapiens) (UniProt O14920); assay: Inhibition of IKKbeta (unknown origin) at 500 nM relative to control
[35] = test system: T47D; assay: Antiproliferative activity against human T47D cells after 72 hrs by SRB assay
[36] = molecular target: Serine/threonine-protein kinase Chk1 (Homo sapiens) (UniProt O14757); assay: Inhibition of CHK1 (unknown origin) at 500 nM relative to control
[37] = test system: MDA-MB-468; assay: Antiproliferative activity against human MDA-MB-468 cells
[38] = molecular target: Mitogen-activated protein kinase 10 (Homo sapiens) (UniProt P53779); assay: Inhibition of JNK3 (unknown origin) at 100 nM relative to control
[39] = molecular target: Vascular endothelial growth factor receptor 1 (Homo sapiens) (UniProt P17948); assay: Inhibition of VEGFR1 (unknown origin) at 100 nM relative to control
[40] = test system: SH-SY5Y; assay: Antiproliferative activity against human SH-SY5Y cells after 24 hrs by MTT assay; format: functional, cell-based
[41] = molecular target: Serine/threonine-protein kinase PLK1 (Homo sapiens) (UniProt P53350); assay: Inhibition of PLK1 (unknown origin) at 100 nM relative to control
[42] = molecular target: Protein-tyrosine kinase 6 (Homo sapiens) (UniProt Q13882); assay: Inhibition of BRK (unknown origin) at 500 nM relative to control
[43] = molecular target: Serine/threonine-protein kinase Nek6 (Homo sapiens) (UniProt Q9HC98); assay: Inhibition of NEK6 (unknown origin) at 500 nM relative to control
[44] = Plasma concentration in BALB/c mouse at 2.5 mg/kg, iv at […] by LC/MS-MS analysis; format: ADME, organism-based
[45] = molecular target: Dual specificity tyrosine-phosphorylation-regulated kinase 1A (Homo sapiens) (UniProt Q13627); settings: at 100 nM
[46] = molecular target: Mitogen-activated protein kinase 10 (Homo sapiens) (UniProt P53779); assay: Inhibition of JNK3 (unknown origin) at 500 nM relative to control
[47] = test system: 4T1; assay: Antitumor activity against mouse 4T1 cells allografted in Balb/C mouse assessed as tumor growth inhibition at 15 mg/kg, iv administered every 3 days for 21 days measured 2 times for every week during dosing relative to control; format: functional; settings: 4T1, iv, read-out: TGI
[48] = Antiproliferative activity against HEK cells; settings: Homo sapiens, HEK293
[49] = molecular target: Serine/threonine-protein kinase PLK1 (Homo sapiens) (UniProt P53350); assay: Inhibition of PLK1 (unknown origin) at 500 nM relative to control
[50] = molecular target: Serine/threonine-protein kinase Sgk1 (Homo sapiens) (UniProt O00141); assay: Inhibition of SGK (unknown origin) at 500 nM relative to control
[51] = molecular target: Insulin receptor-related protein (Homo sapiens) (UniProt P14616); assay: Inhibition of IRR (unknown origin) at 500 nM relative to control
[52] = test system: Mus musculus; assay: Toxicity in Balb/C mouse allografted with mouse 4T1 cells assessed as body weight loss at 5 mg/kg, iv administered every 3 days for 21 days measured 2 times for every week during dosing; format: organism-based; settings: in vivo
Procedure, shortened: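 Female Balb/c mice received 1×10^6 4T1 cells into the second mammary fat pad. At about 100 mm3 tumor volume they were split into groups of five. Doses were given iv by tail vein in 200 µL every three days for 21 days, with a PBS diluent control. Body weight and tumor size were measured twice weekly, and the experiment was repeated twice.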

[53] = test system: Mus musculus; assay: Toxicity in Balb/C mouse allografted with mouse 4T1 cells assessed as mortality at 5 mg/kg, iv administered every 3 days for 21 days; format: organism-based; settings: in vivo
[54] = test system: 4T1; assay: Antitumor activity against mouse 4T1 cells allografted in Balb/C mouse assessed as tumor growth inhibition at 5 mg/kg, iv administered every 3 days for 21 days measured 2 times for every week during dosing relative to control; format: functional; settings: 4T1, iv, read-out: TGI
Procedure, shortened: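 4T1 cells were grown in RPMI-1640 with 10% FBS, pyruvate and NEAA at 37 °C and 5% CO2. Female Balb/C mice received 1×10^6 cells into the second mammary fat pad. At about 100 mm3, mice were grouped five per group and dosed by tail vein in 200 µL (PBS diluent) every three days for 21 days. Tumor volume (L×B²/2, caliper) and body weight were taken twice weekly. The experiment was repeated twice.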

[55] = test system: Ehrlich; assay: Antitumor activity against Swiss mouse EAC cells allografted in Swiss mouse assessed as tumor growth inhibition at 22 mg/kg, ip administered for 13 days measured on day 13 post last dose relative to control; format: functional; settings: 312 h, read-out: TGI
[56] = test system: Mus musculus; assay: Toxicity in Swiss mouse allografted with Swiss mouse EAC cells assessed as body weight at 22 mg/kg, ip administered for 13 days measured on day 13 post last dose (reference value: 28.7 g); format: organism-based; settings: in vivo, 312 h
[57] = test system: Mus musculus; assay: Toxicity in Swiss mouse allografted with Swiss mouse EAC cells assessed as mortality at 22 mg/kg, ip administered for 9 to 13 days; format: organism-based; settings: in vivo
[58] = test system: Mus musculus; assay: Toxicity in Swiss mouse allografted with Swiss mouse EAC cells assessed as body weight at 22 mg/kg, ip administered for 9 days measured on day 9 post last dose (reference value: 27.9 g); format: organism-based; settings: in vivo, 216 h
[59] = test system: Mus musculus; assay: Toxicity in Swiss mouse allografted with Swiss mouse EAC cells assessed as body weight at 22 mg/kg, ip administered for 5 days measured on day 5 post last dose (reference value: 27.1 g); format: organism-based; settings: in vivo, 120 h
[60] = test system: Mus musculus; assay: Toxicity in Swiss mouse allografted with Swiss mouse EAC cells assessed as body weight at 22 mg/kg, ip measured on day 1 (reference value: 26.2 g); format: organism-based; settings: in vivo

Chain of Tyrosine-protein kinase CSK (Homo sapiens) (P41240 2-450 limits assumed): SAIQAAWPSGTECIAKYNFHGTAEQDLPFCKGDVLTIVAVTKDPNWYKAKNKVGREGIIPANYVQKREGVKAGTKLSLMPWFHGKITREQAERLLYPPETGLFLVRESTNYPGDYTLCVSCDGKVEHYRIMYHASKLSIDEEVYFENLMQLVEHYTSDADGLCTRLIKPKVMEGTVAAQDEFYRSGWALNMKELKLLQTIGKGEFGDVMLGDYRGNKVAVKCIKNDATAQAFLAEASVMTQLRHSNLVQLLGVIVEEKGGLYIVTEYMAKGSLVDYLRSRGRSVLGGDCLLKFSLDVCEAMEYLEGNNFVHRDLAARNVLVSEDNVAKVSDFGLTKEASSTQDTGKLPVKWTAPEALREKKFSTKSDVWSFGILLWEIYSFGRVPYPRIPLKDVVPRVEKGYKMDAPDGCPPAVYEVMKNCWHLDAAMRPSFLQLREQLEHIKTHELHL
Chain of Ribosomal protein S6 kinase beta-1 (Homo sapiens) (P23443 whole entry, looked up): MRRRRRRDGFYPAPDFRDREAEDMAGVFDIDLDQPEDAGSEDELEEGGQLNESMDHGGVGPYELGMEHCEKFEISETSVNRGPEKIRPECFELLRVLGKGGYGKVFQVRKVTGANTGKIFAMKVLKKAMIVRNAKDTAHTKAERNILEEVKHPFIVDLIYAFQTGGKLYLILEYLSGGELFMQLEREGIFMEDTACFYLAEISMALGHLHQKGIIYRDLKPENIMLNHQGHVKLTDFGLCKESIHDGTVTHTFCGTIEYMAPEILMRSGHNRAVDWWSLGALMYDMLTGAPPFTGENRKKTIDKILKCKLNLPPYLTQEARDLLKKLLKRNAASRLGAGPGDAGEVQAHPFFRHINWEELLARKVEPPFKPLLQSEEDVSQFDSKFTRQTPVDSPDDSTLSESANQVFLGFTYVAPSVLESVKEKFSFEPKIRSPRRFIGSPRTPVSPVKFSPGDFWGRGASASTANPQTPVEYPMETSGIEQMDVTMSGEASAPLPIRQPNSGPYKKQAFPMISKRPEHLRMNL
Chain of Serine/threonine-protein kinase Chk1 (Homo sapiens) (O14757 whole entry): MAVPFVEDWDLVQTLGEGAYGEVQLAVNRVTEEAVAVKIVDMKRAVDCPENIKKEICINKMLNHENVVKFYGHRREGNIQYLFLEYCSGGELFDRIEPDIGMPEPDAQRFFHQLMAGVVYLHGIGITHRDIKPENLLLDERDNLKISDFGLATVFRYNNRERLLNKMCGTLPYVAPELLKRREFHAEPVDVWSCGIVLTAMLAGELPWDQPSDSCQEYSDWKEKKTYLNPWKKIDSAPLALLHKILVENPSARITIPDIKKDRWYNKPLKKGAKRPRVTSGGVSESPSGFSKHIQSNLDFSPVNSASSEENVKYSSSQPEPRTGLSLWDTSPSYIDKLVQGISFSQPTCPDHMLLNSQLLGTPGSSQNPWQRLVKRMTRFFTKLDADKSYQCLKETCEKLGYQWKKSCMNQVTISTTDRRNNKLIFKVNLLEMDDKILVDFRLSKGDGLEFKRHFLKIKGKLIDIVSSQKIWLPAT
Chain of Serine/threonine-protein kinase Sgk1 (Homo sapiens) (O00141 whole entry): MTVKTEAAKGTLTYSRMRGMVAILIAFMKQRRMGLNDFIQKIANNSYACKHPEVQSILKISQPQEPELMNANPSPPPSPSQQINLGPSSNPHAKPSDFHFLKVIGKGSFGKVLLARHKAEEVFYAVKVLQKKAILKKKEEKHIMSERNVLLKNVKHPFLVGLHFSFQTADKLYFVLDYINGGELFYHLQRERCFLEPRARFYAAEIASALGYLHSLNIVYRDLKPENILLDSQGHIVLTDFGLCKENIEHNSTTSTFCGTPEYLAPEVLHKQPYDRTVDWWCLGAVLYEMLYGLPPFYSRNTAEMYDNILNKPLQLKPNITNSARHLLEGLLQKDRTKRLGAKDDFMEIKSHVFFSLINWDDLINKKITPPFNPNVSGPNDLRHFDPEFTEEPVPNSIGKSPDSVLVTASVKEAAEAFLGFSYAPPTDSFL
Chain of Aurora kinase A (Homo sapiens) (O14965 whole entry): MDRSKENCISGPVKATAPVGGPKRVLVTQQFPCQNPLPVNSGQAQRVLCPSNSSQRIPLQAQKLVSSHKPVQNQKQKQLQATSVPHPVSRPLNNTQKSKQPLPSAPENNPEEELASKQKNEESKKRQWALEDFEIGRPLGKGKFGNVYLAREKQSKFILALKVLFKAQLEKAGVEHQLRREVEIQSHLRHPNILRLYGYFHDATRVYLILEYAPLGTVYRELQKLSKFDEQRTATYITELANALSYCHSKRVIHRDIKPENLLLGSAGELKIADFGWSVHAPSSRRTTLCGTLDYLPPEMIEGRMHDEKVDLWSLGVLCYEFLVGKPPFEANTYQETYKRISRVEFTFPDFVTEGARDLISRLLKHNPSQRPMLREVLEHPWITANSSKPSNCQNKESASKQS
Chain of Insulin receptor-related protein (Homo sapiens) (P14616 27-742 limits assumed): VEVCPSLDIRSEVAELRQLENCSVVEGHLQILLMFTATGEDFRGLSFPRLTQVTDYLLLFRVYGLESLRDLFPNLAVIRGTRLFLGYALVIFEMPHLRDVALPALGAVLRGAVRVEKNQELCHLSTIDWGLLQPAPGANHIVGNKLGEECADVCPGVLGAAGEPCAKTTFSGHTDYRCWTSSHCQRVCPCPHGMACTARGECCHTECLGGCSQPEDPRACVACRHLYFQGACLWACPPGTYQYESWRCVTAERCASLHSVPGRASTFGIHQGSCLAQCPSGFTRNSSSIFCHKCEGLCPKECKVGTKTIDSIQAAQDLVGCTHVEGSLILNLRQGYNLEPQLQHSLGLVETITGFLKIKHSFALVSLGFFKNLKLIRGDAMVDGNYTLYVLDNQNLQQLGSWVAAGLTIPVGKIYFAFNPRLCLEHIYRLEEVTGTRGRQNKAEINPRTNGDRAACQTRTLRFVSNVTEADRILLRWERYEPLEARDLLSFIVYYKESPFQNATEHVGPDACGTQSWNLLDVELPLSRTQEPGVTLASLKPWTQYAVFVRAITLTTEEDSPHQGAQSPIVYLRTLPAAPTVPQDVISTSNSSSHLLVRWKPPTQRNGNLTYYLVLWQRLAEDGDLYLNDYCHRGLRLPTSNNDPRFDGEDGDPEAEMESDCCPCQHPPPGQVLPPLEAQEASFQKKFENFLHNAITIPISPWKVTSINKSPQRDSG
Chain of Insulin receptor-related protein (Homo sapiens) (P14616 747-1297 limits assumed): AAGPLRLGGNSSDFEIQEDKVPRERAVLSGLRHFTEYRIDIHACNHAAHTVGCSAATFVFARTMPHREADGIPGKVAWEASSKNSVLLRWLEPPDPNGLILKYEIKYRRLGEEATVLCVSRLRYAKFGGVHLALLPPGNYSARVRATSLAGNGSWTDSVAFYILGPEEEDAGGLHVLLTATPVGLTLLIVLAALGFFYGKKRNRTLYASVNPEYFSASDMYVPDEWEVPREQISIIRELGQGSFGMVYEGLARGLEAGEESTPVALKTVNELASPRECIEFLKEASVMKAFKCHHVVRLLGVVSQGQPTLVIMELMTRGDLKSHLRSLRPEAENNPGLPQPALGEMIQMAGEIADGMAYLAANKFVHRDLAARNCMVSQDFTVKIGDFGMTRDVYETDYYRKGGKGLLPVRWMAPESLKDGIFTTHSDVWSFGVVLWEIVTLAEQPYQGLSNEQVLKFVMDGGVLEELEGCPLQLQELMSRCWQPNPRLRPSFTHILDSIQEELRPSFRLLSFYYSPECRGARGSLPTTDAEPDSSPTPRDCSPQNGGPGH
Chain of Phosphatidylinositol 4,5-bisphosphate 3-kinase catalytic subunit alpha isoform (Homo sapiens) (P42336 whole entry, canonical isoform): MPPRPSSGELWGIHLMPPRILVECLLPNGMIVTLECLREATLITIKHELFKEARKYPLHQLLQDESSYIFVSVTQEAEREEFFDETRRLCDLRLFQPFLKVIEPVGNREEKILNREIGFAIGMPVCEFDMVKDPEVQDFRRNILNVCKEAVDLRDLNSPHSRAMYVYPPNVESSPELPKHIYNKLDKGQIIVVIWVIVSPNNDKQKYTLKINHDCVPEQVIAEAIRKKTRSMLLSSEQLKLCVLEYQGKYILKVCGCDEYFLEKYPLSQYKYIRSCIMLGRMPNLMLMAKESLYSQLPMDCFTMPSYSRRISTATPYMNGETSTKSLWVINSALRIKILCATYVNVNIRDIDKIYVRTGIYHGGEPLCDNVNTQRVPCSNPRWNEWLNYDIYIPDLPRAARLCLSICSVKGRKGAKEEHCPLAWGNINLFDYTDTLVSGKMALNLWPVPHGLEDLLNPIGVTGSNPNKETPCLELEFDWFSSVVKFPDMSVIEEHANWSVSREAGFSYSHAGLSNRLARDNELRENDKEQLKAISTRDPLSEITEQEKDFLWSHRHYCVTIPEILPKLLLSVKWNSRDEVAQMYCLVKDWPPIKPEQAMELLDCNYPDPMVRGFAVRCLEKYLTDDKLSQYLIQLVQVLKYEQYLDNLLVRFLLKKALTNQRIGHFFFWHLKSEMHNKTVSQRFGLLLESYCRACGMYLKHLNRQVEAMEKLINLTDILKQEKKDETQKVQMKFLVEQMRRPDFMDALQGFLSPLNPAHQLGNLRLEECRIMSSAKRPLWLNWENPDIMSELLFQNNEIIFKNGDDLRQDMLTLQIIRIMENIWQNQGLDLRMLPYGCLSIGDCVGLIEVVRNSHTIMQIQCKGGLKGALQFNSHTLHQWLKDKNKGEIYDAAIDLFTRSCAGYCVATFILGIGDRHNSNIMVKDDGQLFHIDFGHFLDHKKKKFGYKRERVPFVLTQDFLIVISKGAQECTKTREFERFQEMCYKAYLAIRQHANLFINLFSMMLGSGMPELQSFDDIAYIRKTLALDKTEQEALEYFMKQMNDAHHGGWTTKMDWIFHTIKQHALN
Chain of Serine/threonine-protein kinase Nek6 (Homo sapiens) (Q9HC98 whole entry): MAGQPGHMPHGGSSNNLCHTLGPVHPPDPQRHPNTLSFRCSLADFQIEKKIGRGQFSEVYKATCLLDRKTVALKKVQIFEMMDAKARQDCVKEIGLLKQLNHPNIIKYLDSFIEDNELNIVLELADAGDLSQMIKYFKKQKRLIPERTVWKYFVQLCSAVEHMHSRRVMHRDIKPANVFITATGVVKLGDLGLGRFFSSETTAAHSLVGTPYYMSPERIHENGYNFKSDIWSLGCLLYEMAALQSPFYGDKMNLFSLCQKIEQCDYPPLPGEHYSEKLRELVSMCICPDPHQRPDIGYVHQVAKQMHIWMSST

Compound: COc1ccnc2[nH]cc(-c3ccnc(N)n3)c12 [MERIOLIN 3]
- inhibition [1]: 6.7%
- inhibition [2]: 10.6%
- inhibition [3]: 13.4%
- inhibition [4]: 6.9%
- concentration at 0.25 h [5]: 141 ng/mL
- IC50 [6]: 130 nM
- inhibition [7]: 14.6%
- inhibition [8]: 8.3%
- inhibition [9]: 11.4%
- inhibition [10]: 13.4%
- inhibition [11]: 9.5%
- IC50 [12]: 200 nM
- inhibition [13]: 98.3%
- inhibition [14]: -4.6%
- Ratio IC50 [15]: 0.94
- inhibition [16]: 10.6%
- inhibition [17]: 31.9%
- inhibition [18]: 4.1%
- inhibition [19]: 13.7%
- inhibition [20]: 21.1%
- inhibition [21]: 6.9%
- inhibition [22]: 3.1%
- inhibition [23]: 84.5%
- concentration at 1 h [24]: 35.3 ng/mL
- concentration at 0.5 h [25]: 54.9 ng/mL
- IC50 [26]: 200 nM
- IC50 [27]: 100 nM
- inhibition [28]: 29.3%
- inhibition [29]: 91.7%
- IC50 [30]: 650 nM
- inhibition [31]: 37.2%
- inhibition [32]: 7.3%
- inhibition [33]: 11.5%
- inhibition [34]: 43.8%
- IC50 [35]: 200 nM
- inhibition [36]: 13.7%
- IC50 [37]: 160 nM
- inhibition [38]: -7.9%
- inhibition [39]: 0.9%
- IC50 [40]: 120 nM
- inhibition [41]: -1.7%
- inhibition [42]: 9.5%
- inhibition [43]: 20.1%
- concentration at […] [44]: 313 ng/mL
- inhibition [45]: 96%
- inhibition [46]: -2.6%
- inhibition in vivo at 15 mg/kg [47]: 95%
- IC50 [48]: 188 nM
- inhibition [49]: 14.6%
- inhibition [50]: 38.1%
- inhibition [51]: -4.6%

Compound: COc1cccc2c1C(=O)c1c(O)c3c(c(O)c1C2=O)C[C@@](O)(C(=O)CO)C[C@@H]3O[C@H]1C[C@H](N)[C@H](O)[C@H](C)O1 [DOXORUBICIN]
- Activity [52]: Toxic
- Activity [53]: Non-Toxic
- inhibition in vivo at 5 mg/kg [54]: 97.3%

Compound: O=c1[nH]cc(F)c(=O)[nH]1 [FLUOROURACIL]
- inhibition in vivo at 22 mg/kg [55]: 50.4%
- Activity [56]: 24.85 g
- Activity [57]: Non-Toxic
- Activity [58]: 24.57 g
- Activity [59]: 25 g
- Activity [60]: 26 g
